pKd: −log10 of the molar value.
Key:
[1] = Inhibition of Mycobacterium tuberculosis CYP121A1 mediated cYY conversion to mycocyclosin assessed as fold change in cYY level at 100 uM incubated for 2 hrs in the presence of NADPH by LC-MS activity assay relative to clotrimazole; assay type: ADME; conditions: recombinant enzyme
[2] = Binding affinity to Mycobacterium tuberculosis CYP121A1 expressed in Escherichia coli HMS174 (DE3) assessed as thermal stability by measuring increase in melting temperature at 1mM by SYPRO orange dye based differential scanning fluorimetry assay; conditions: 1000 µM
Summary of the method: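 Protein at 5 μM in 100 mM potassium phosphate pH 6.9 with 2.5× Sypro Orange. Ligand 1 mM final, 4% DMSO-d6. Scanned 25–95 °C in 0.5 °C steps of 30 s. Positive Tm shifts repeated in triplicate and averaged over four runs.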

[3] = system: Mycobacterium tuberculosis; experiment: Antimycobacterial activity against Mycobacterium tuberculosis H37Rv assessed as inhibition of bacterial growth in presence of middlebrook 7H9/ADC/tyloxapol/glycerol medium measured for 1 week by resazurin based colorimetric assay; assay type: functional; conditions: 168 h, time 1 weeks
Summary of the method: (§1)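 Mtb H37Rv grown in 7H9 with 10% ADC, 0.05% tyloxapol, 0.02% glycerol to OD600 ~1, then pre-adapted 8 days at 37 °C in the test medium (c7H9, 7H9-Low BSA or MMM-Ch). DMSO stocks serially diluted, 400 to 0.78 μM, about 10^5 CFU per well. Incubated at 37 °C for 1 week (c7H9, Low BSA) or 2 weeks (MMM-Ch). 0.02% resazurin added for 1 day more. MIC90 read visually as lowest concentration with no colour change.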

[4] = system: Mycobacterium tuberculosis; experiment: Antimycobacterial activity against Mycobacterium tuberculosis H37Rv assessed as inhibition of bacterial growth in presence of Mycobacterial minimal medium with cholesterol measured for 2 weeks by resazurin based colorimetric assay; assay type: functional; conditions: 336 h; summary of the method: as §1
[5] = system: Mycobacterium tuberculosis; experiment: Antimycobacterial activity against Mycobacterium tuberculosis H37Rv assessed as inhibition of bacterial growth in presence of middlebrook 7H9/BSAADN//tyloxapol/glycerol medium measured for 1 week by resazurin based colorimetric assay; assay type: functional; conditions: 168 h, time 1 weeks; summary of the method: as §1
[6] = Binding affinity to Mycobacterium tuberculosis CYP121A1 expressed in Escherichia coli HMS174 (DE3) assessed as dissociation constant by isothermal titration calorimetry; assay type: ADME
Summary of the method: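 Untagged His-purified CYP121A1 at 50 μM in 50 mM Tris-HCl, 1 mM EDTA, pH 7.2, with 10% DMSO-d6. Ligand at 0.5 or 2.5 mM final. One 0.2 μL injection discarded, then 19 injections of 2 μL at 120 s intervals, 25 °C. Ligand-into-buffer heats subtracted. One-site fit, N fixed at 1 for weak binders or left free.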

[7] = Inhibition of cYY binding to Mycobacterium tuberculosis CYP121A1 expressed in Escherichia coli HMS174 (DE3) assessed as dissociation constant of cYY preincubated with compound followed by substrate addition by competitive UV-visible spectroscopic analysis; assay type: ADME
Summary of the method: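 CYP121A1 at 5 μM. […] UV-vis difference spectra processed as for direct titrations and fitted to the Hill equation for Kd.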

| SMILES | fold change (FC) [1] | further results |
| --- | --- | --- |
| Clc1ccc2[nH]cc(CCc3ccncc3)c2c1 | 2.3 |  |
| FC(F)(F)Oc1ccc2[nH]cc(CCc3ccncc3)c2c1 | 1.2 |  |
| Brc1ccc2[nH]cc(CCc3ccnc(N4CCOCC4)n3)c2c1 | 3.8 |  |
| COC1CN(c2nccc(CCc3c[nH]c4ccccc34)n2)C1 | 1.2 |  |
| c1ccc2c(CCc3ccncn3)c[nH]c2c1 | 1.8 | deltaTm [2]: 3.5 °C |
| COC1CN(c2nccc(CCc3c[nH]c4ccc(Br)cc34)n2)C1 | 1.8 |  |
| Brc1ccc2[nH]cc(CCc3ccncc3)c2c1 | 1.3 |  |
| N[C@H](Cc1c[nH]c2ccccc12)c1nc(-c2ccc(OC(F)(F)F)cc2)cs1 |  | MIC90 [3]: 40 µM; MIC90 [4]: 40 µM; MIC90 [5]: 40 µM |
| Cn1cc(CCc2ccnc(N3CCOCC3)n2)c2ccccc21 | 2.1 |  |
| Oc1ccc2[nH]cc(CCc3ccnc(N4CCOCC4)n3)c2c1 | 3.5 | deltaTm [2]: 0.5 °C |
| c1ccc2c(CCc3ccnc(N4CCCOCC4)n3)c[nH]c2c1 | 4.7 |  |
| Nc1[nH]nc(-c2ccc(O)cc2)c1-c1ccc(O)cc1 |  | pKd [6]: 4.70; deltaTm [2]: 1 °C |
| N[C@H](Cc1c[nH]c2ccccc12)c1nc(-c2ccccc2)cs1 |  | MIC90 [3]: 40 µM; MIC90 [4]: 40 µM; MIC90 [5]: 40 µM |
| c1ccc2c(CCc3ccnc(N4CCOCC4)n3)c[nH]c2c1 | 4.7 | pKd [7]: 4.60 |
| COc1ccc2[nH]cc(CCc3ccncc3)c2c1 | 1 |  |
| FC(F)(F)Oc1ccc2[nH]cc(CCc3ccnc(N4CCOCC4)n3)c2c1 | 1.1 |  |
| Fc1ccc2[nH]cc(CCc3ccnc(N4CCOCC4)n3)c2c1 | 10.6 |  |
| N[C@H](Cc1c[nH]c2ccccc12)c1nc(-c2ccccn2)cs1 |  | MIC90 [3]: 40 µM; MIC90 [4]: 40 µM; MIC90 [5]: 40 µM |
| c1ccc2c(c1)OCCN2c1nccc(CCc2c[nH]c3ccccc23)n1 | 0.1 | pKd [7]: 4.76 |
| Brc1ccc2c(c1)N(c1nccc(CCc3c[nH]c4ccccc34)n1)CCO2 | 0.3 |  |
| c1ccc2c(CCc3ccncc3)c[nH]c2c1 | 1.1 |  |
| Ic1ccc2[nH]cc(CCc3ccncc3)c2c1 | 1.9 |  |
| c1ccc2c(CCc3nc4c(c(N5CCOCC5)n3)CNC4)c[nH]c2c1 | 4.1 | deltaTm [2]: 3.5 °C |
| Fc1ccc2[nH]cc(CCc3ccncc3)c2c1 | 3.5 |  |
| c1ccc2c(CCc3nc4c(c(N5CC6CCC(C5)O6)n3)CNC4)c[nH]c2c1 |  | deltaTm [2]: 2.4 °C |
| c1ccc2c(CCc3nc4c(c(N5CCOCC5)n3)CCNC4)c[nH]c2c1 | 1.3 | deltaTm [2]: 1 °C |

— ChEMBL document CHEMBL5120755, “A new strategy for hit generation: Novel in cellulo active inhibitors of CYP121A1 from Mycobacterium tuberculosis via a combined X-ray crystallographic and phenotypic screening approach (XP screen)” (Eur J Med Chem, 2022)
